Laboratory results published in ChEMBL document CHEMBL3763021 (Eur J Med Chem, 2016).

What was measured:
LS174T [1] = experiment: Antitumor activity against human LS174T cells xenografted in BALB/C mouse assessed as tumor weight inhibition at 18.75 mg/kg, bid administered for 10 days measured twice per week; assay type: functional; settings: 240 h, read-out: TGI
Summary of the method: (§1)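 Male BALB/c nude mice, 18–20 g, kept under SPF conditions. LS-174T cells at 2.5×10^7 cells/mL were injected s.c. into the right flank, and tumors were grown to about 100 mm3. Mice were randomized, n=6 treated and n=9 vehicle. Oral dosing ran qd or bid for 10 days; vehicle controls got the same volume of solvent. Tumor volume = length×width²/2, measured twice weekly. IR = (control − treated)/control for tumor weight or volume at day 10.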

[2] = Antiproliferative activity against human BxPC3 cells after 72 hrs by CellTiter-Glo luminescent cell viability assay; assay type: functional, cell-based; settings: BXPC-3, 72 h
Summary of the method: (§2)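 Cells were grown in DMEM with 10% FBS, seeded at a density suited to each line, and left 24 h at 37 °C. Compounds were prepared in DMSO, diluted in medium over a concentration series starting at 100 µM, and applied for 72 h. CellTiter-Glo reagent was added for 30 min at room temperature before reading luminescence. IC50 came from four-parameter curve fitting.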

LS174T [3] = experiment: Antitumor activity against human LS174T cells xenografted in BALB/C mouse assessed as tumor weight inhibition at 75 mg/kg, bid administered for 10 days measured twice per week; assay type: functional; settings: 240 h, read-out: TGI; summary of the method: as §1
[4] = AUC (0 to t) in Sprague-Dawley rat at 1 mg/kg, iv by LC/MS/MS analysis; assay type: ADME, organism-based; settings: in vivo
Summary of the method: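 Male SD rats, 3 per compound, 180–240 g, single iv dose at 1 mg/kg, dosing volume 5 mL/kg. Blood sampled at 2, 5, 15, 30 min and 1, 2, 4, 6, 8, 10, 24 h, then centrifuged at 4 °C. Plasma protein-precipitated and analysed by LC/MS/MS in SRM mode with internal standard. AUC(0-t) obtained by noncompartmental analysis.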

Mus musculus [5] = experiment: Toxicity in BALB/C mouse xenografted with human LS174T cells assessed as loss of body weight at 18.75 to 75 mg/kg, bid administered for 10 days measured twice per week; assay type: organism-based; settings: in vivo, 240 h
Summary of the method: (§3)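 Male BALB/C nude mice (18–20 g) kept under SPF conditions. LS-174T cells at 2.5×10^7 cells/mL injected subcutaneously into the right flank. Once tumors reached about 100 mm3, mice were randomized to groups of 6 (vehicle group n = 9) and dosed orally once or twice daily for 10 days. Controls received solvent. Body weight and tumor volume were measured twice weekly and deaths recorded.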

[6] = Cmax in Sprague-Dawley rat at 1 mg/kg, iv by LC/MS/MS analysis; assay type: ADME, organism-based; design: dose 1 mg/kg, route intravenous; settings: in vivo
Summary of the method: (§4)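 Male SD rats, 180–240 g, 3 per compound; single dose of 1 mg/kg iv or 5 mg/kg po, dosing volume 5 mL/kg. Blood was sampled from 2 min to 24 h and centrifuged at 4 °C. Plasma underwent protein precipitation, then LC/MS/MS in SRM mode with an internal standard. Parameters were derived by noncompartmental analysis.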

[7] = Half life in Sprague-Dawley rat at 1 mg/kg, iv by LC/MS/MS analysis; assay type: ADME, organism-based; settings: in vivo; summary of the method: as §4
[8] = AUC (0 to t) in Sprague-Dawley rat at 5 mg/kg, po by LC/MS/MS analysis; assay type: ADME, organism-based; settings: in vivo; summary of the method: as §4
[9] = Inhibition of Sonic-induced hedgehog signalling in mouse NIH3T3 cells after 48 hrs by Gli-luciferase reporter assay; assay type: cell-based; settings: NIH3T3, 48 h
Summary of the method: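 NIH3T3 cells stably carrying a Gli-luciferase reporter were kept in DMEM with 10% FBS and 1 µg/mL puromycin, then seeded at 2×10^4 cells/well overnight at 37 °C. Compounds at 0.05–300 nM (8 concentrations) were added in medium with 0.5% FBS and 0.7 µg/mL Sonic Hh agonist, n=4 wells, for 48 h. Readout was the Firefly/Renilla luciferase ratio in lysates.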

[10] = Mean resident time (0 to t) in Sprague-Dawley rat at 1 mg/kg, iv by LC/MS/MS analysis; assay type: ADME, organism-based; settings: in vivo; summary of the method: as §4
LS174T [11] = experiment: Antitumor activity against human LS174T cells xenografted in BALB/C mouse assessed as tumor volume inhibition at 18.75 mg/kg, bid administered for 10 days measured twice per week; assay type: functional; settings: 240 h, read-out: TGI; summary of the method: as §1
LS174T [12] = experiment: Antitumor activity against human LS174T cells xenografted in BALB/C mouse assessed as tumor volume inhibition at 75 mg/kg, bid administered for 10 days measured twice per week; settings: 240 h, read-out: TGI
[13] = Antiproliferative activity against human PC3 cells after 72 hrs by CellTiter-Glo luminescent cell viability assay; assay type: functional, cell-based; settings: PC-3, 72 h; summary of the method: as §2
LS174T [14] = experiment: Antitumor activity against human LS174T cells xenografted in BALB/C mouse assessed as tumor weight inhibition at 37.5 mg/kg, bid administered for 10 days measured twice per week; assay type: functional; settings: 240 h, read-out: TGI; summary of the method: as §1
[15] = Apparent volume of distribution in Sprague-Dawley rat at 1 mg/kg, iv by LC/MS/MS analysis; settings: in vivo
Mus musculus [16] = experiment: Toxicity in BALB/C mouse xenografted with human LS174T cells assessed as mortality at 18.75 to 75 mg/kg, bid administered for 10 days; assay type: organism-based; settings: in vivo, 240 h; summary of the method: as §3
LS174T [17] = experiment: Antitumor activity against human LS174T cells xenografted in BALB/C mouse assessed as tumor volume inhibition at 37.5 mg/kg, bid administered for 10 days measured twice per week; assay type: functional; settings: 240 h, read-out: TGI; summary of the method: as §1
BXPC-3 = experiment: Potency index, ratio of GDC-0449 IC50 to compound IC50 for human BxPC3 cells; assay type: functional
[18] = Clearance in Sprague-Dawley rat at 1 mg/kg, iv by LC/MS/MS analysis; assay type: ADME, organism-based; settings: in vivo; summary of the method: as §4
[19] = Half life in Sprague-Dawley rat at 5 mg/kg, po by LC/MS/MS analysis; assay type: ADME, organism-based; settings: in vivo; summary of the method: as §4
LS174T [20] = experiment: Potency index, ratio of GDC-0449 IC50 to compound IC50 for human LS174T cells; assay type: functional
[21] = Clearance in Sprague-Dawley rat at 5 mg/kg, po by LC/MS/MS analysis; assay type: ADME, organism-based; settings: in vivo; summary of the method: as §4
Rattus norvegicus = experiment: Apparent volume of distribution in Sprague-Dawley rat at 5 mg/kg, po by LC/MS/MS analysis; settings: in vivo
LS174T [22] = experiment: Antiproliferative activity against human LS174T cells after 72 hrs by CellTiter-Glo luminescent cell viability assay; assay type: functional, cell-based; summary of the method: as §2
PC-3 = experiment: Potency index, ratio of GDC-0449 IC50 to compound IC50 for human PC3 cells; assay type: functional
[23] = Mean resident time (0 to t) in Sprague-Dawley rat at 5 mg/kg, po by LC/MS/MS analysis; assay type: ADME, organism-based; settings: in vivo; summary of the method: as §4
[24] = Oral bioavailability in Sprague-Dawley rat at 5 mg/kg; assay type: ADME, organism-based; settings: in vivo; summary of the method: as §4
[25] = Cmax in Sprague-Dawley rat at 5 mg/kg, po by LC/MS/MS analysis; assay type: ADME, organism-based; design: dose 5 mg/kg, route oral; settings: in vivo; summary of the method: as §4

Compound `Cc1ccc(CN2CCOCC2)cc1NC(=O)c1ccc(Nc2ncc(F)c(-c3ccc(OC(F)(F)F)cc3)n2)cc1` has an inhibition in vivo at 18.75 mg/kg (LS174T [1]) of 18.4%, an IC50 [2] of 14.5 µM and an inhibition in vivo at 75 mg/kg (LS174T [3]) of 14.4%. The AUC(0-t) [4] was 2030 ng·h/mL, the Activity (Mus musculus [5]) was “Non-toxic” and the Cmax [6] was 1010 ng/mL. It also gave a half-life [7] of 6.98 h, an AUC(0-t) [8] of 4720 ng·h/mL and an IC50 [9] of 0.00103 µM. The MRT last [10] was 4.85 h, the inhibition in vivo at 18.75 mg/kg (LS174T [11]) was 34% and the inhibition in vivo at 75 mg/kg (LS174T [12]) was 33.1%. It also gave an IC50 [13] of 11.6 µM, an inhibition in vivo at 37.5 mg/kg (LS174T [14]) of 17.3% and a Vd [15] of 4.67 L/kg. For the same compound, the Activity (Mus musculus [16]) was “Non-toxic”, the inhibition in vivo at 37.5 mg/kg (LS174T [17]) was 34.9% and the “Ratio IC50” value (BXPC-3) was 3. It also gave a clearance [18] of 7.75 mL/min/kg, a half-life [19] of 9.08 h and a Ratio IC50 (LS174T [20]) of 5. The CL/F [21] was 15.5 mL/min/kg, the “Vd(app)” value (Rattus norvegicus) was 12.03324 L/kg and the IC50 (LS174T [22]) was 9.1 µM. The Ratio IC50 (PC-3) was 5.8, the MRT last [23] was 7.42 h and the bioavailability [24] was 37.2%. For the same compound, the Cmax [25] was 494 ng/mL.
